Source: ChEMBL document CHEMBL1131303, “New cyclooxygenase-2/5-lipoxygenase inhibitors. 2. 7-tert-butyl-2,3-dihydro-3,3-dimethylbenzofuran derivatives as gastrointestinal safe antiinflammatory and analgesic agents: variations of the dihydrobenzofuran ring” (J Med Chem, 1998)

Tests used:
Mus musculus [1] = species on record: Mus musculus; experiment: The compound was tested for effective dose for reduction in phenylquinone-induced abdominal constriction; type: functional; details: Abdomen
In short: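 Phenylquinone-induced abdominal constriction assay run as an oral dose-response study. The ED50 was derived from reduction of constrictions.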

Mus musculus [2] = experiment: The compound was tested for reduction in phenylquinone-induced abdominal constriction and is expressed in % reduction at a po (per oral) dose of 70 mg/kg.; type: functional, Abdomen
In short: (§1)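 Phenylquinone-induced abdominal constriction analgesia assay. A single oral screening dose of 70 mg/kg was given, and the read-out is percent reduction in constrictions versus control. Tebufelone and naproxen served as reference agents.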

Mus musculus [3] = species on record: Mus musculus; experiment: The compound was tested for reduction in phenylquinone-induced abdominal constriction; type: functional; details: Abdomen
Rattus norvegicus = experiment: Carrageenan paw edema index (CPE index) as ratio of the reduction in paw volume of tested compound relative to the compound tebufelone at peroral dose of 50 mg/kg.; type: functional; details: route oral
[4] = target: T1, Prostaglandin G/H synthase 2 (Homo sapiens, UniProt P35354)
T1 sequence (P35354 whole entry): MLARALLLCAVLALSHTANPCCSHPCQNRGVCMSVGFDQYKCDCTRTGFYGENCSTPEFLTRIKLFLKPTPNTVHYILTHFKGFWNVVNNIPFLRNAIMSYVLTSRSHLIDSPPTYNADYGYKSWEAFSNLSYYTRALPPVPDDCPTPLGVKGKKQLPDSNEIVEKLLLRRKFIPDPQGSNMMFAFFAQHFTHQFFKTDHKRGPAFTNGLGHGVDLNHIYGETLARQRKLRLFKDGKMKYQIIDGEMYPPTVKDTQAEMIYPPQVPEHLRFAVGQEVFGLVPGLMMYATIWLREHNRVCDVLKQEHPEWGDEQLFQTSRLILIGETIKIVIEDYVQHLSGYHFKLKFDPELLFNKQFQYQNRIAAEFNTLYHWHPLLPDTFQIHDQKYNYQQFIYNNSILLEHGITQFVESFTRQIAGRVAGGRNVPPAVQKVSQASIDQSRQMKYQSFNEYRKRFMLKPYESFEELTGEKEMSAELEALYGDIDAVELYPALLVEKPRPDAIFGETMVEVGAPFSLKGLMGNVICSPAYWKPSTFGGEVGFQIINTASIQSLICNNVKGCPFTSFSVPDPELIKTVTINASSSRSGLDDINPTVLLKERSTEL

[5] = target: Prostaglandin G/H synthase 1 (Homo sapiens, UniProt P23219); experiment: Inhibition of Prostaglandin G/H synthase 1 (COX-1).
In short: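 Isolated human COX-1 enzyme from platelets. Duplicate samples were each tested in duplicate, and IC50 values were determined.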

[6] = target: T2, Polyunsaturated fatty acid 5-lipoxygenase (Rattus norvegicus, UniProt P12527); experiment: Inhibition of 5-lipoxygenase (LOX)in RBL cells; type: cell-based
T2 sequence (P12527 whole entry): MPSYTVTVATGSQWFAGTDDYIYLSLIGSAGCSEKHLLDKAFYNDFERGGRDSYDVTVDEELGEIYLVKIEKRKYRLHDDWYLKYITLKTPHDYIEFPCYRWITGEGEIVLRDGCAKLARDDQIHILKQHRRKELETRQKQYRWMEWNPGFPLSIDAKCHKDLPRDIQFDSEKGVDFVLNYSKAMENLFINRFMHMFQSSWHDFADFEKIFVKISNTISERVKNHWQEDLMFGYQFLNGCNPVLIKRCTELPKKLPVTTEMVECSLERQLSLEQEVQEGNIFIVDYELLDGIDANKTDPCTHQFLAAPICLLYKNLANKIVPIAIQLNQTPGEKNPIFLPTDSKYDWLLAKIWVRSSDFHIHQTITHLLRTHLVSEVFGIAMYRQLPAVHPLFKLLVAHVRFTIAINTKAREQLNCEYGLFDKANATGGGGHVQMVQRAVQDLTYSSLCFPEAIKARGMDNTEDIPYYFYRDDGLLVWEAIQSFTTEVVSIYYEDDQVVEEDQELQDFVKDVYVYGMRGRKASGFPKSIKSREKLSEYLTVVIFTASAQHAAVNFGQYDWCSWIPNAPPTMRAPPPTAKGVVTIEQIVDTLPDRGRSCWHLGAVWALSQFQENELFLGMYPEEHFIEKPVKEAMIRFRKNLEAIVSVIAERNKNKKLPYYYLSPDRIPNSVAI

Mus musculus [7] = experiment: The compound was tested for reduction in phenylquinone-induced abdominal constriction and is expressed in % reduction at a po (per pral) dose of 70 mg/kg.; type: functional, Abdomen; in short: as §1

Prostaglandin G/H synthase 1, sequence (P23219 whole entry): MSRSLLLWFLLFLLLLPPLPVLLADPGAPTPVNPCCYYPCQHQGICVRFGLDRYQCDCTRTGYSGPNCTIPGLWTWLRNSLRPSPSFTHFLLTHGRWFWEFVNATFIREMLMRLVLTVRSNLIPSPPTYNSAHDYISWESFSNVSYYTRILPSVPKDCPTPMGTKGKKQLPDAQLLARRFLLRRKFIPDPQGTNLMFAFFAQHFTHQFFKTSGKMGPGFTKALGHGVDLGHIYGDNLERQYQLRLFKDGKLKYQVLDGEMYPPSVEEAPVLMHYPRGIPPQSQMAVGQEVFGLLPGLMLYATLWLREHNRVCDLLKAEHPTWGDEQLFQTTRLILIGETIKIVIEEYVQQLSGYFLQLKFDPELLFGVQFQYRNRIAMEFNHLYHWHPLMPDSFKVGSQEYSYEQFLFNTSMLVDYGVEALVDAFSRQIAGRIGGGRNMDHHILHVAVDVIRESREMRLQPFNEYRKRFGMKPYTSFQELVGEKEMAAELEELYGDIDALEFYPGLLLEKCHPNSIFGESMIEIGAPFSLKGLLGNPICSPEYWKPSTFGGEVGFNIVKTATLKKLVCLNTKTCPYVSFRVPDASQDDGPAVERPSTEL

Molecule `CC(C)(C)c1cc(C(=O)CCCC2CC2)cc2c1OCC2(C)C` has an ED50 (Mus musculus [1]) of 11 mg/kg.
`CCCCC(=O)c1cc(C(C)(C)C)c2c(c1)C(C)(C)CO2` showed a Reduction (Mus musculus [2]) of 38%.
`CCCC(=O)c1cc(C(C)(C)C)c2c(c1)C(C)(C)CO2` was tested, and the ED50 (Mus musculus [3]) was 21 mg/kg.
For `CC(C)(O)CC(=O)c1cc(C(C)(C)C)c2c(c1)C(C)(C)CO2`, the CPE index (Rattus norvegicus) was 0.49.
Molecule `CC(C)(C)c1cc(C(=O)CCCC2CC2)cc2c1SCC2(C)C` has a CPE index (Rattus norvegicus) of 0.74.
`C#CCCCC(=O)c1cc2c(c(C(C)(C)C)c1)OCC2` showed a Reduction (Mus musculus [2]) of 67% and a CPE index (Rattus norvegicus) of 0.84.
Work on `CCCCC(=O)c1cc(C(C)(C)C)c2c(c1)C(C)(C)CCN2` yielded a CPE index (Rattus norvegicus) of 0.02.
`O=C(CCCC1CC1)c1ccc2c(c1)CCO2` showed a CPE index (Rattus norvegicus) of 0.13.
With `CCCCC(=O)c1cc(C(C)(C)C)c2c(c1)C(C)(C)CCO2` the ED50 (Mus musculus [1]) was 53 mg/kg and the CPE index (Rattus norvegicus) was 0.69.
With `CCCCC(=O)c1ccc2c(c1)CCO2` the CPE index (Rattus norvegicus) was 0.
Work on `CC1(C)COc2ccc(C(=O)CCCC3CC3)cc21` yielded an IC50 [4] of 8 µM, an IC50 [5] of 25 µM and a CPE index (Rattus norvegicus) of 0.5.
Work on `CCCC(=O)c1ccc2c(c1)C(C)(C)CO2` yielded a CPE index (Rattus norvegicus) of 0.31.
Molecule `CCCC(=O)c1cc(C(C)(C)C)c2c(c1)C(C)(C)CS2` has an IC50 [4] of 0.15 µM, an IC50 [5] of 1.5 µM and an ED50 (Mus musculus [1]) of 74 mg/kg. It also gave a CPE index (Rattus norvegicus) of 1.04.
Molecule `CC(C)(C)c1cc(C(=O)CCCC2CC2)cc2c1NCCC2(C)C` has a CPE index (Rattus norvegicus) of 0.
With `CCCCC(=O)c1cc2c(c(C(C)(C)C)c1)OCC2` the ED50 (Mus musculus [1]) was 0.6 mg/kg and the CPE index (Rattus norvegicus) was 0.69.
`CN1CC(C)(C)c2cc(C(=O)CCCC3CC3)cc(C(C)(C)C)c21` was tested, and the CPE index (Rattus norvegicus) was 0.36.
`CCc1cc(C(=O)CCCC2CC2)cc2c1OCC2(C)C` was tested, and the IC50 [4] was 5 µM, the IC50 [5] was 20 µM and the IC50 [6] was 18 µM.
For `CCCCC(=O)c1cc(C(C)(C)C)c2c(c1)C(C)(C)CCN2C`, the IC50 [4] was 0.3 µM, the IC50 [5] was 2 µM and the CPE index (Rattus norvegicus) was 0.42.
For `CC(C)(C)c1cc(C(=O)CCCC2CC2)cc2c1OCCC2(C)C`, the IC50 [4] was 3 µM, the IC50 [5] was 20 µM and the Reduction (Mus musculus [2]) was 10%. The IC50 [6] was 8 µM and the CPE index (Rattus norvegicus) was 0.57.
`CC(C)(C)c1cc(C(=O)CCCC2CC2)cc2c1OCCC2` was tested, and the CPE index (Rattus norvegicus) was 0.05.
`CCCCC(=O)c1cc2c(c(C(C)(C)C)c1)OCCC2` gave a CPE index (Rattus norvegicus) of 0.21.
`CC(C)(O)CC(=O)c1cc2c(c(C(C)(C)C)c1)OCC2` gave an ED50 (Mus musculus [1]) of 21 mg/kg and a CPE index (Rattus norvegicus) of 0.98.
With `CC(C)(O)CC(=O)c1cc2c(c(C(C)(C)C)c1)OCCC2` the Reduction (Mus musculus [2]) was 50% and the CPE index (Rattus norvegicus) was 0.7.
`C#CCCCC(=O)c1cc2c(c(C(C)(C)C)c1)OCCC2` was tested, and the Reduction (Mus musculus [2]) was 79% and the CPE index (Rattus norvegicus) was 1.04.
With `CC(C)(O)CC(=O)c1cc(C(C)(C)C)c2c(c1)C(C)(C)CCO2` the CPE index (Rattus norvegicus) was 0.48.
In the case of `C#CCCCC(=O)c1cc(C(C)(C)C)c2c(c1)C(C)(C)CCO2`, the Reduction (Mus musculus [2]) is reported as 46% and the CPE index (Rattus norvegicus) is reported as 0.57.
Molecule `CCCCC(=O)c1cc(C(C)(C)C)c2c(c1)C(C)(C)CCS2` has an IC50 [4] of 0.4 µM, a Reduction (Mus musculus [7]) of 17% and an IC50 [5] of 0.4 µM. The CPE index (Rattus norvegicus) was 0.86.
`CC(C)(O)CC(=O)c1ccc2c(c1)C(C)(C)CO2` was tested, and the CPE index (Rattus norvegicus) was 0.39.
Molecule `CCCC(=O)c1cc(C(C)(C)C)c2c(c1)C(C)(CC)CO2` (stereo not given) has a Reduction (Mus musculus [2]) of 45% and a CPE index (Rattus norvegicus) of 0.68.
`CC(C)(C)c1cc(C(=O)CCCC2CC2)cc2c1OCC2` showed an IC50 [4] of 15 µM, an IC50 [5] of 5 µM and an IC50 [6] of 12 µM. For the same molecule, the ED50 (Mus musculus [1]) was 6 mg/kg and the CPE index (Rattus norvegicus) was 0.5.
Molecule `CC1(C)COc2c(C3CCCC3)cc(C(=O)CCCC3CC3)cc21` has an IC50 [4] of 20 µM, an IC50 [5] of over 100 µM and a CPE index (Rattus norvegicus) of 0.27.
With `CN1CCC(C)(C)c2cc(C(=O)CCCC3CC3)cc(C(C)(C)C)c21` the CPE index (Rattus norvegicus) was 0.37.
`COc1ccc2cc([C@H](C)C(=O)O)ccc2c1` [NAPROXEN] was tested, and the ED50 (Mus musculus [3]) was 1.3 mg/kg and the CPE index (Rattus norvegicus) was 1.06.
`C#CCCCC(=O)c1cc(C(C)(C)C)c(O)c(C(C)(C)C)c1` [TEBUFELONE] gave an ED50 (Mus musculus [3]) of 26 mg/kg.
